Here are results for one compound from ChEMBL document CHEMBL4152367, “Discovery of a Potent Thiazolidine Free Fatty Acid Receptor 2 Agonist with Favorable Pharmacokinetic Properties” (J Med Chem, 2018).

Structures are written as SMILES. Calls of active or inactive are those of the source. The calls are words filed in the database; no cut-off is given here.

Data set [1] addresses Free fatty acid receptor 1 (Homo sapiens) (UniProt O14842). As to the kind of experiment: Agonist activity at human FFA1R expressed in HEK293 cells assessed as induction of calcium flux at 10 uM by fluorimetry. Format: functional, cell-based. For orientation: A change in cytosolic calcium serves as a functional read-out for many receptors and channels.
A short description of data set [2]: Metabolic stability in mouse liver microsomes assessed as compound remaining at 1 uM after 1 hr by HPLC method. Format: ADME, microsome. To be noted: read-out: Stability. An outline of the steps:
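Mouse liver microsomes 0.5 mg/mL with 1 µM test compound in 0.1 M PBS pH 7.4 plus NADPH. Pre-incubated 5 min at 37 °C before microsome addition, then 1 h at 37 °C with shaking. Quenched with ice-cold MeOH/MeCN 1:1, centrifuged; HPLC analysis relative to the 0 min sample.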

Data set [3] is described as follows: Volume of distribution in Balb/c mouse at 5 mg/kg, iv by HPLC-MS/MS analysis. Format: ADME, organism-based. To be noted: in vivo. The essentials: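 Balb/c mice dosed at 5 mg/kg iv or 10 mg/kg po. Plasma concentrations over time used to derive t1/2, AUC0–∞, Vd and total clearance (iv), and tmax, Cmax, AUC0–∞ and oral bioavailability (po).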

Chain of Free fatty acid receptor 1 (Homo sapiens) (O14842 whole entry): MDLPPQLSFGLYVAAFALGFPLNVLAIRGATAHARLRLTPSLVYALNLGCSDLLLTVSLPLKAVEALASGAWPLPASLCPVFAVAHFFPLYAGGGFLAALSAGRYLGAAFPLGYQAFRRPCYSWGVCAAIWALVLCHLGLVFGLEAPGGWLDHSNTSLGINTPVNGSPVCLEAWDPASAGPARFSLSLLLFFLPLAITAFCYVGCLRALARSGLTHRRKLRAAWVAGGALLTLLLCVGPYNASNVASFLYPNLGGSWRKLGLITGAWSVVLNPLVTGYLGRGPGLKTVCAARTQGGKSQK

For `Cc1noc(C)c1-c1ccc(C(=O)N2[C@@H](c3ccccc3Cl)SC[C@H]2C(=O)O)cc1`, the outcome in data set [1] was inactive. Moreover, the remaining at 1 h, 1 µM in data set [2] was determined as 82%. Also, in data set [3], the Vd (as a rule, the apparent volume that relates the amount in the body to the concentration in plasma or blood) came out at 4.05 L/kg.
